# Assay results from PMC3525873 (British Journal of Pharmacology, 2012).
# Key:
# Type in all cases: cell-based
# TRPC4beta = target: T1, TRPC4beta (Homo sapiens, UniProt Q9UBN4); assay: Fura-2 Ca2+ entry in HEK293 cells overexpressing TRPC4beta-YFP
# T1 sequence (Q9UBN4 1-893 isoform Q9UBN4-2): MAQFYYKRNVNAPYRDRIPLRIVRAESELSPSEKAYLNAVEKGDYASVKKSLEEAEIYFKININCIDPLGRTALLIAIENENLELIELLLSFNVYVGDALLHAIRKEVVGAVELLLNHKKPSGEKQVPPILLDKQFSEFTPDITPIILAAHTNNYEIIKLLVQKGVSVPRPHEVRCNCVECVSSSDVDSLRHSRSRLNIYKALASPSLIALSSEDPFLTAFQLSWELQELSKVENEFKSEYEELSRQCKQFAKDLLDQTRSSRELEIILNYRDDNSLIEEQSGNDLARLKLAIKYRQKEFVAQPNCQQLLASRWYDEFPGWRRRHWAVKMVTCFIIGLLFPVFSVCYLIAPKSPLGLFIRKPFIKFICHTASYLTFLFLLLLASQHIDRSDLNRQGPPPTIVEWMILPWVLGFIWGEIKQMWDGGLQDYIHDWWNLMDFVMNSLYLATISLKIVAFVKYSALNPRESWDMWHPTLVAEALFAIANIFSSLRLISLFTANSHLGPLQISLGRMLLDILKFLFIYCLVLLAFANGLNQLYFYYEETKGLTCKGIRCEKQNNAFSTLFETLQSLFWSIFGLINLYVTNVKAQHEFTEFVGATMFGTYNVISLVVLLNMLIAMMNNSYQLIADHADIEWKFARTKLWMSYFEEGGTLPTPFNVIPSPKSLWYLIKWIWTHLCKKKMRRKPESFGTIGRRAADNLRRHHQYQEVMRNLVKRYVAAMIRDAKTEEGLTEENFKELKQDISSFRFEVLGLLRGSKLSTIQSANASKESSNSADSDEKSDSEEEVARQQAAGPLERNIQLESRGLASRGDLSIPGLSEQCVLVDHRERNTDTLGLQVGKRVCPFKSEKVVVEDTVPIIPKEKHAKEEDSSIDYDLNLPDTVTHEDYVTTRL
# [1] = target: STIM1/Orai1-mediated SOCE (Rattus norvegicus, UniProt Q5M848); assay: Fura-2 Ca2+ re-addition, thapsigargin-depleted native RBL-2H3 cells
# Outline: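 Native RBL-2H3 cells were loaded with 2 μM Fura-2-AM for 45 min and perfused in Ca2+-free extracellular solution at room temperature. Stores depleted with 1 μM thapsigargin for 5 min. Test compound present ≥5 min before and throughout. Ca2+ entry evoked by 2 mM Ca2+ re-addition; 340/380 nm ratio read (510 nm emission). Inhibition expressed as % of control peak entry. IC50 by 4-parameter logistic fit; 3–5 experiments, 29–80 cells.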
# TRPC3 = target: T2, TRPC3 (Homo sapiens, UniProt Q13507); assay: Patch-clamp of TRPC3 currents in HEK293 cells transiently expressing TRPC3
# T2 sequence (Q13507 74-921 limits assumed): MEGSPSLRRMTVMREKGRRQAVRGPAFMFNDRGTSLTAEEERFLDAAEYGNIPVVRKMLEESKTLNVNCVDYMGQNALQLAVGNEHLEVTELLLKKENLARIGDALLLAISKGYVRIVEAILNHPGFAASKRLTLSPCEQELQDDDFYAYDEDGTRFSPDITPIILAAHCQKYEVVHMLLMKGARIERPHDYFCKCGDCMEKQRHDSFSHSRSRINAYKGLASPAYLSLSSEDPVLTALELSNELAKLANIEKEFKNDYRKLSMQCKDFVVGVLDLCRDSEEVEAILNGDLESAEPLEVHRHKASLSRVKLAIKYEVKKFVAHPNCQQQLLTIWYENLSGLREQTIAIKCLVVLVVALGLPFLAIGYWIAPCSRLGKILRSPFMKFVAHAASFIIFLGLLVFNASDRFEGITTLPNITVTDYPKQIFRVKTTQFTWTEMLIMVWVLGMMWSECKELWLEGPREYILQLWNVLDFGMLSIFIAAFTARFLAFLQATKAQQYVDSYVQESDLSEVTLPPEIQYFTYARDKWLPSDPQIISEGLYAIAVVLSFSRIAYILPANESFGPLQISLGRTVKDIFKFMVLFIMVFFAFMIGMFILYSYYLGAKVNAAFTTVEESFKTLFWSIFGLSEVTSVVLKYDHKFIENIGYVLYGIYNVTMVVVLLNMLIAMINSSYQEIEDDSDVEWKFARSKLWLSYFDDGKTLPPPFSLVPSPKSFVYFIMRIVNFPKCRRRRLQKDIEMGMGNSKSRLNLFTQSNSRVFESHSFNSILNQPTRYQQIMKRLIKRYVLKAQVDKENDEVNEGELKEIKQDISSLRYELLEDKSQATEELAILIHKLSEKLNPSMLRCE
# TRPC5 = target: T3, TRPC5 (Homo sapiens, UniProt Q9UL62); assay: Fura-2 Ca2+ entry in HEK293 cells overexpressing YFP-TRPC5
# T3 sequence (Q9UL62 1-973): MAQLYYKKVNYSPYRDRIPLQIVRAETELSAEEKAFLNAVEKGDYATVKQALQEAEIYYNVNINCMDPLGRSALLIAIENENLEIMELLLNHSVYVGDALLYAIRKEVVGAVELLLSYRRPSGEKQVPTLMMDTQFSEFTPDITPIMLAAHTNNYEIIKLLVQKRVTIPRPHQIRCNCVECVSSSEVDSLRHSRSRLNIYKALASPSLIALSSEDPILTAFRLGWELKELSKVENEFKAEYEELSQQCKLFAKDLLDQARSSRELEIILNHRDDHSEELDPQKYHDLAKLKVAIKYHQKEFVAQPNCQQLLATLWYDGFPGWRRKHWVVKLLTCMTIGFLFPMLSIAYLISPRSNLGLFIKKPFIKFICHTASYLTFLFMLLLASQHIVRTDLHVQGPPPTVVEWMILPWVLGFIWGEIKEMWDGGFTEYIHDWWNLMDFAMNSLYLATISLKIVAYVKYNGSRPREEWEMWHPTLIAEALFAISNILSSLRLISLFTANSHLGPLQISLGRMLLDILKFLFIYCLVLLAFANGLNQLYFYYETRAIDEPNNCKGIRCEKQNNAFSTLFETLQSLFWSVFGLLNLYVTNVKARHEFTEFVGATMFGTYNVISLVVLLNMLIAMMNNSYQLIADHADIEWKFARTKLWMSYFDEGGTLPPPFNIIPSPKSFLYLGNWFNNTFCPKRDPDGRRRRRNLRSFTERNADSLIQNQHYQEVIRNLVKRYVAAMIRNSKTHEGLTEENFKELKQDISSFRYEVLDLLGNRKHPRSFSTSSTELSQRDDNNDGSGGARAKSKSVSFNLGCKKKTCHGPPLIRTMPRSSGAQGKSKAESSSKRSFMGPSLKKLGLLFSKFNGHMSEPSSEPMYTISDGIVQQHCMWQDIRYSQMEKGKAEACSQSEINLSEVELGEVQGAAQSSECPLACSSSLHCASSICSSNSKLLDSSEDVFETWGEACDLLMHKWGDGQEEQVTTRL
# Chain of STIM1/Orai1-mediated SOCE (Q5M848 whole entry, the tested form may be a part): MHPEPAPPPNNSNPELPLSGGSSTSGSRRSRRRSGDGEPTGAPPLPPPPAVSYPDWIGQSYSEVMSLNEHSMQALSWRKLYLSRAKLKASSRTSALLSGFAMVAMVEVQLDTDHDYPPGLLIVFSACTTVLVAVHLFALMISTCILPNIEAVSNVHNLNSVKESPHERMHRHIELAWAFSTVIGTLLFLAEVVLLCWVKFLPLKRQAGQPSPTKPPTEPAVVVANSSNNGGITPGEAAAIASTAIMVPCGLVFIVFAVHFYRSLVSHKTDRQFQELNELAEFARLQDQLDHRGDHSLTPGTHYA
IC50 (TRPC4beta),"Higher potency in SOCE model than in TRPC3-ROCE model, orders of magnitude ([1]; RBL-2H3 SOCE vs TRPC3 ROCE)","Higher potency in SOCE model than in TRPC3-ROCE model ([1]; ratio of IC50 values, RBL-2H3 SOCE vs TRPC3 ROCE)","TRPC3 currents remaining (TRPC3; 3 μM, percent of control)",IC50 (TRPC5),Reduction of Ca2+ entry (Orai-mediated) ([1]; 3 μM),"Effect on TRPC3 Ca2+ entry-mediating conductance (TRPC3; 3 μM pre-incubation, carbachol)",SMILES,"Effect on OAG-induced TRPC3 membrane currents (TRPC3; 3 μM, OAG 100 μM)"
> 10 µM,1.58 OM,37 fold,52%,> 10 µM,–,–,"O=C(Nc1ccc(-n2nc(C(F)(F)F)cc2C(F)(F)F)cc1)c1ccncc1F [Pyr6, N-(4-(3,5-bis(trifluoromethyl)-1H-pyrazole-1-yl)phenyl)-3-fluoroisonicotinamide]",–
> 10 µM,–,–,–,> 10 µM,30%,eliminated TRPC3 currents,"Cc1ccc(S(=O)(=O)Nc2ccc(-n3nc(C(F)(F)F)cc3C(F)(F)F)cc2)cc1 [Pyr10, N-(4-(3,5-bis(trifluoromethyl)-1H-pyrazole-1-yl)phenyl)-4-methylbenzenesulfonamide]",potently blocks DAG-mediated TRPC3 membrane currents
